In ChEMBL document CHEMBL1781932 (J Med Chem, 2011):
In brackets after ≈: the same amount, converted by molar mass.

Key:
Type in all cases: functional
Staphylococcus aureus [1] = assay: Antimicrobial activity against tetracycline-susceptible Staphylococcus aureus isolate 101 by CLSI dilution method
Klebsiella pneumoniae [2] = assay: Antimicrobial activity against tetracycline-susceptible Klebsiella pneumoniae isolate 109 by CLSI dilution method
How it was run: (§1)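 Broth microdilution per CLSI in fresh cation-adjusted Mueller Hinton broth, kept at 4 °C before testing, with defibrinated horse blood added as appropriate. Strains were from ATCC. MIC in µg/mL. Runs were accepted when comparator antibiotics against ATCC quality-control strains fell within recommended ranges.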

Staphylococcus aureus [3] = assay: Antimicrobial activity against methicillin-, tetracycline-resistant Staphylococcus aureus isolate 161 harboring tetM gene by CLSI dilution method
Acinetobacter baumannii = assay: Antimicrobial activity against tetracycline-susceptible Acinetobacter baumannii isolate 110 by CLSI dilution method; how it was run: as §1
Klebsiella pneumoniae [4] = assay: Antimicrobial activity against tetracycline-resistant Klebsiella pneumoniae isolate 153 harboring tetA gene by CLSI dilution method
Staphylococcus aureus [5] = assay: Antimicrobial activity against tetracycline-resistant Staphylococcus aureus isolate 158 harboring tetK gene by CLSI dilution method
Escherichia coli [6] = assay: Antimicrobial activity against tetracycline-susceptible Escherichia coli isolate 107 by CLSI dilution method; how it was run: as §1
Enterobacter cloacae = assay: Antimicrobial activity against tetracycline-susceptible Enterobacter cloacae isolate 108 by CLSI dilution method; how it was run: as §1
Enterococcus faecalis [7] = assay: Antimicrobial activity against tetracycline-resistant Enterococcus faecalis isolate 159 harboring […] gene by CLSI dilution method
Streptococcus pneumoniae [8] = assay: Antimicrobial activity against tetracycline-resistant Streptococcus pneumoniae isolate 160 harboring tetM gene by CLSI dilution method
Streptococcus pneumoniae [9] = assay: Antimicrobial activity against tetracycline-susceptible Streptococcus pneumoniae isolate 106 by CLSI dilution method; how it was run: as §1
Enterococcus faecalis [10] = assay: Antimicrobial activity against tetracycline-susceptible Enterococcus faecalis isolate 103 by CLSI dilution method; how it was run: as §1
Pseudomonas aeruginosa = assay: Antimicrobial activity against tetracycline-susceptible Pseudomonas aeruginosa isolate 111 by CLSI dilution method; how it was run: as §1
Escherichia coli [11] = assay: Antimicrobial activity against tetracycline-resistant Escherichia coli isolate 155 harboring tetA gene by CLSI dilution method

## CN(C)[C@@H]1C(O)=C(C(N)=O)C(=O)[C@@]2(O)C(O)=C3C(=O)c4c(cc5ccc(CN6CCCCC6)cc5c4O)C[C@H]3C[C@@H]12
Staphylococcus aureus [1]
  MIC: 0.5 µg/mL (≈ 0.89 µM)
Klebsiella pneumoniae [2]
  MIC: 8 µg/mL (≈ 14.2 µM)
Staphylococcus aureus [3]
  MIC: 2 µg/mL (≈ 3.56 µM)
Acinetobacter baumannii
  MIC: 1 µg/mL (≈ 1.78 µM)
Klebsiella pneumoniae [4]
  MIC: 8 µg/mL (≈ 14.2 µM)
Staphylococcus aureus [5]
  MIC: 0.5 µg/mL (≈ 0.89 µM)
Escherichia coli [6]
  MIC: 2 µg/mL (≈ 3.56 µM)
Enterobacter cloacae
  MIC: 8 µg/mL (≈ 14.2 µM)
Enterococcus faecalis [7]
  MIC: 2 µg/mL (≈ 3.56 µM)
Streptococcus pneumoniae [8]
  MIC: 0.25 µg/mL (≈ 0.445 µM)
Streptococcus pneumoniae [9]
  MIC: 0.125 µg/mL (≈ 0.223 µM)
Enterococcus faecalis [10]
  MIC: 0.5 µg/mL (≈ 0.89 µM)
Pseudomonas aeruginosa
  MIC: > 32 µg/mL

## CCNCc1ccc2c(F)c3c(c(O)c2c1)C(=O)C1=C(O)[C@]2(O)C(=O)C(C(N)=O)=C(O)[C@@H](N(C)C)[C@@H]2C[C@@H]1C3
Staphylococcus aureus [1]
  MIC: 0.5 µg/mL (≈ 0.927 µM)
Klebsiella pneumoniae [2]
  MIC: 4 µg/mL (≈ 7.41 µM)
Staphylococcus aureus [3]
  MIC: 2 µg/mL (≈ 3.71 µM)
Acinetobacter baumannii
  MIC: 1 µg/mL (≈ 1.85 µM)
Klebsiella pneumoniae [4]
  MIC: 8 µg/mL (≈ 14.8 µM)
Escherichia coli [6]
  MIC: 1 µg/mL (≈ 1.85 µM)
Enterobacter cloacae
  MIC: 2 µg/mL (≈ 3.71 µM)
Enterococcus faecalis [7]
  MIC: 2 µg/mL (≈ 3.71 µM)
Escherichia coli [11]
  MIC: 8 µg/mL (≈ 14.8 µM)
Streptococcus pneumoniae [9]
  MIC: 0.0313 µg/mL (≈ 0.058 µM)
Enterococcus faecalis [10]
  MIC: 0.25 µg/mL (≈ 0.463 µM)
Pseudomonas aeruginosa
  MIC: 16 µg/mL (≈ 29.7 µM)

## CN(C)[C@@H]1C(O)=C(C(N)=O)C(=O)[C@@]2(O)C(O)=C3C(=O)c4c(c(F)c5ccc(CNC6CC6)cc5c4O)C[C@H]3C[C@@H]12
Klebsiella pneumoniae [2]
  MIC: 4 µg/mL (≈ 7.25 µM)
Staphylococcus aureus [3]
  MIC: 2 µg/mL (≈ 3.63 µM)
Acinetobacter baumannii
  MIC: 0.25 µg/mL (≈ 0.453 µM)
Klebsiella pneumoniae [4]
  MIC: 8 µg/mL (≈ 14.5 µM)
Escherichia coli [6]
  MIC: 2 µg/mL (≈ 3.63 µM)
Enterobacter cloacae
  MIC: 4 µg/mL (≈ 7.25 µM)
Enterococcus faecalis [7]
  MIC: 2 µg/mL (≈ 3.63 µM)
Escherichia coli [11]
  MIC: 8 µg/mL (≈ 14.5 µM)
Streptococcus pneumoniae [9]
  MIC: 0.0625 µg/mL (≈ 0.113 µM)
Enterococcus faecalis [10]
  MIC: 0.5 µg/mL (≈ 0.907 µM)
Pseudomonas aeruginosa
  MIC: > 32 µg/mL

## CN(C)[C@@H]1C(O)=C(C(N)=O)C(=O)[C@@]2(O)C(O)=C3C(=O)c4c(c(F)c5ccc(CN6CCCC6)cc5c4O)C[C@H]3C[C@@H]12
Staphylococcus aureus [1]
  MIC: 0.25 µg/mL (≈ 0.442 µM)
Klebsiella pneumoniae [2]
  MIC: 2 µg/mL (≈ 3.54 µM)
Staphylococcus aureus [3]
  MIC: 1 µg/mL (≈ 1.77 µM)
Acinetobacter baumannii
  MIC: 0.25 µg/mL (≈ 0.442 µM)
Klebsiella pneumoniae [4]
  MIC: 4 µg/mL (≈ 7.07 µM)
Staphylococcus aureus [5]
  MIC: 0.125 µg/mL (≈ 0.221 µM)
Escherichia coli [6]
  MIC: 1 µg/mL (≈ 1.77 µM)
Enterobacter cloacae
  MIC: 4 µg/mL (≈ 7.07 µM)
Enterococcus faecalis [7]
  MIC: 1 µg/mL (≈ 1.77 µM)
Escherichia coli [11]
  MIC: 4 µg/mL (≈ 7.07 µM)
Streptococcus pneumoniae [8]
  MIC: 0.0313 µg/mL (≈ 0.0553 µM)
Streptococcus pneumoniae [9]
  MIC: 0.0313 µg/mL (≈ 0.0553 µM)
Enterococcus faecalis [10]
  MIC: 0.125 µg/mL (≈ 0.221 µM)
Pseudomonas aeruginosa
  MIC: 32 µg/mL (≈ 56.6 µM)

## CCCNCc1ccc2c(OC)c3c(c(O)c2c1)C(=O)C1=C(O)[C@]2(O)C(=O)C(C(N)=O)=C(O)[C@@H](N(C)C)[C@@H]2C[C@@H]1C3
Staphylococcus aureus [1]
  MIC: 0.25 µg/mL (≈ 0.442 µM)
Klebsiella pneumoniae [2]
  MIC: 1 µg/mL (≈ 1.77 µM)
Staphylococcus aureus [3]
  MIC: 2 µg/mL (≈ 3.54 µM)
Acinetobacter baumannii
  MIC: 1 µg/mL (≈ 1.77 µM)
Staphylococcus aureus [5]
  MIC: 0.0625 µg/mL (≈ 0.11 µM)
Escherichia coli [6]
  MIC: 1 µg/mL (≈ 1.77 µM)
Enterobacter cloacae
  MIC: 1 µg/mL (≈ 1.77 µM)
Enterococcus faecalis [7]
  MIC: 2 µg/mL (≈ 3.54 µM)
Escherichia coli [11]
  MIC: 8 µg/mL (≈ 14.1 µM)
Streptococcus pneumoniae [8]
  MIC: 0.125 µg/mL (≈ 0.221 µM)
Streptococcus pneumoniae [9]
  MIC: 0.0156 µg/mL (≈ 0.0276 µM)
Enterococcus faecalis [10]
  MIC: 0.125 µg/mL (≈ 0.221 µM)
Pseudomonas aeruginosa
  MIC: 16 µg/mL (≈ 28.3 µM)

## COc1c2c(c(O)c3cc(CN4CCCC4)ccc13)C(=O)C1=C(O)[C@]3(O)C(=O)C(C(N)=O)=C(O)[C@@H](N(C)C)[C@@H]3C[C@@H]1C2
Staphylococcus aureus [1]
  MIC: 0.25 µg/mL (≈ 0.433 µM)
Klebsiella pneumoniae [2]
  MIC: 4 µg/mL (≈ 6.92 µM)
Staphylococcus aureus [3]
  MIC: 2 µg/mL (≈ 3.46 µM)
Acinetobacter baumannii
  MIC: 1 µg/mL (≈ 1.73 µM)
Klebsiella pneumoniae [4]
  MIC: 8 µg/mL (≈ 13.8 µM)
Staphylococcus aureus [5]
  MIC: 0.125 µg/mL (≈ 0.216 µM)
Escherichia coli [6]
  MIC: 1 µg/mL (≈ 1.73 µM)
Enterobacter cloacae
  MIC: 4 µg/mL (≈ 6.92 µM)
Enterococcus faecalis [7]
  MIC: 4 µg/mL (≈ 6.92 µM)
Escherichia coli [11]
  MIC: 8 µg/mL (≈ 13.8 µM)
Streptococcus pneumoniae [8]
  MIC: 0.25 µg/mL (≈ 0.433 µM)
Streptococcus pneumoniae [9]
  MIC: 0.0156 µg/mL (≈ 0.027 µM)
Enterococcus faecalis [10]
  MIC: 0.25 µg/mL (≈ 0.433 µM)
Pseudomonas aeruginosa
  MIC: 16 µg/mL (≈ 27.7 µM)

## CNCc1ccc2c(N(C)C)c3c(c(O)c2c1)C(=O)C1=C(O)[C@]2(O)C(=O)C(C(N)=O)=C(O)[C@@H](N(C)C)[C@@H]2C[C@@H]1C3
Staphylococcus aureus [1]
  MIC: 0.25 µg/mL (≈ 0.454 µM)
Klebsiella pneumoniae [2]
  MIC: 4 µg/mL (≈ 7.26 µM)
Staphylococcus aureus [3]
  MIC: 2 µg/mL (≈ 3.63 µM)
Acinetobacter baumannii
  MIC: 2 µg/mL (≈ 3.63 µM)
Klebsiella pneumoniae [4]
  MIC: 32 µg/mL (≈ 58.1 µM)
Staphylococcus aureus [5]
  MIC: 0.5 µg/mL (≈ 0.908 µM)
Escherichia coli [6]
  MIC: 2 µg/mL (≈ 3.63 µM)
Enterobacter cloacae
  MIC: 8 µg/mL (≈ 14.5 µM)
Enterococcus faecalis [7]
  MIC: 4 µg/mL (≈ 7.26 µM)
Escherichia coli [11]
  MIC: 32 µg/mL (≈ 58.1 µM)
Streptococcus pneumoniae [8]
  MIC: 0.5 µg/mL (≈ 0.908 µM)
Streptococcus pneumoniae [9]
  MIC: 0.125 µg/mL (≈ 0.227 µM)
Enterococcus faecalis [10]
  MIC: 0.5 µg/mL (≈ 0.908 µM)
Pseudomonas aeruginosa
  MIC: > 32 µg/mL

## CN(C)Cc1ccc2c(N(C)C)c3c(c(O)c2c1)C(=O)C1=C(O)[C@]2(O)C(=O)C(C(N)=O)=C(O)[C@@H](N(C)C)[C@@H]2C[C@@H]1C3
Staphylococcus aureus [1]
  MIC: 0.25 µg/mL (≈ 0.443 µM)
Klebsiella pneumoniae [2]
  MIC: 8 µg/mL (≈ 14.2 µM)
Staphylococcus aureus [3]
  MIC: 2 µg/mL (≈ 3.54 µM)
Acinetobacter baumannii
  MIC: 16 µg/mL (≈ 28.3 µM)
Staphylococcus aureus [5]
  MIC: 0.25 µg/mL (≈ 0.443 µM)
Escherichia coli [6]
  MIC: 2 µg/mL (≈ 3.54 µM)
Enterobacter cloacae
  MIC: 32 µg/mL (≈ 56.7 µM)
Enterococcus faecalis [7]
  MIC: 2 µg/mL (≈ 3.54 µM)
Streptococcus pneumoniae [8]
  MIC: 0.25 µg/mL (≈ 0.443 µM)
Streptococcus pneumoniae [9]
  MIC: < 0.0156 µg/mL
Enterococcus faecalis [10]
  MIC: 0.25 µg/mL (≈ 0.443 µM)
Pseudomonas aeruginosa
  MIC: > 32 µg/mL

## CN(C)c1cccc2c(O)c3c(cc12)C[C@H]1C[C@H]2[C@H](N(C)C)C(O)=C(C(N)=O)C(=O)[C@@]2(O)C(O)=C1C3=O
Staphylococcus aureus [1]
  MIC: 1 µg/mL (≈ 1.97 µM)
Klebsiella pneumoniae [2]
  MIC: > 32 µg/mL
Staphylococcus aureus [3]
  MIC: 2 µg/mL (≈ 3.94 µM)
Acinetobacter baumannii
  MIC: 16 µg/mL (≈ 31.5 µM)
Klebsiella pneumoniae [4]
  MIC: > 32 µg/mL
Staphylococcus aureus [5]
  MIC: 1 µg/mL (≈ 1.97 µM)
Enterobacter cloacae
  MIC: > 32 µg/mL
Enterococcus faecalis [7]
  MIC: 2 µg/mL (≈ 3.94 µM)
Escherichia coli [11]
  MIC: > 32 µg/mL
Streptococcus pneumoniae [8]
  MIC: 8 µg/mL (≈ 15.8 µM)
Streptococcus pneumoniae [9]
  MIC: 4 µg/mL (≈ 7.88 µM)
Enterococcus faecalis [10]
  MIC: 1 µg/mL (≈ 1.97 µM)
Pseudomonas aeruginosa
  MIC: > 32 µg/mL
